Laboratory results as given in ChEMBL document CHEMBL4229344 (Eur J Med Chem, 2018).

Key:
[1] = biological target: Aurora kinase A (Homo sapiens) (UniProt O14965); assay: Binding affinity to wild-type human partial length AURKA (E122 to K401 residues) expressed in mammalian expression system assessed as residual binding level at 1 uM by Kinomescan method relative to control
Procedure, shortened: (§1)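 Kinome-wide competition binding screen against a panel of 468 purified kinases/mutants, with the test compound at a single concentration of 1 μM. Read-out is the relative binding activity of each kinase in the presence of compound.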

[2] = test system: Receptor-type tyrosine-protein kinase FLT3 (Homo sapiens), P36888 [D835H]; assay: Binding affinity to human partial length FLT3 D835H mutant (V592 to Y969 residues) expressed in bacterial expression system assessed as residual binding level at 1 uM by Kinomescan method relative to control
Procedure, shortened: (§2)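 Kinome-wide single-concentration binding screen (KINOMEscan) at 1 μM against a panel of 468 purified kinases and mutants. Read-out is relative binding of each kinase compared with control. Selectivity across the panel was summarised as an S(10) score.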

[3] = biological target: Serine/threonine-protein kinase Nek10 (Homo sapiens) (UniProt Q6ZWH5); assay: Binding affinity to wild-type human partial length NEK10 (L488 to R809 residues) expressed in mammalian expression system assessed as residual binding level at 1 uM by Kinomescan method relative to control
[4] = test system: Receptor-type tyrosine-protein kinase FLT3 (Homo sapiens), P36888 [D835V]; assay: Binding affinity to human partial length FLT3 D835V mutant (V592 to Y969 residues) expressed in bacterial expression system assessed as residual binding level at 1 uM by Kinomescan method relative to control; procedure, shortened: as §2
[5] = test system: Epidermal growth factor receptor (Homo sapiens), P00533 [L861Q]; assay: Binding affinity to human partial length EGFR L861Q mutant (R669 to V1011 residues) expressed in bacterial expression system assessed as residual binding level at 1 uM by Kinomescan method relative to control; procedure, shortened: as §2
[6] = biological target: Serine/threonine-protein kinase MRCK alpha (Homo sapiens) (UniProt Q5VT25); assay: Binding affinity to wild-type human partial length MRCKA (L57 to V418 residues) expressed in bacterial expression system assessed as residual binding level at 1 uM by Kinomescan method relative to control; procedure, shortened: as §1
[7] = biological target: Serine/threonine-protein kinase MRCK gamma (Homo sapiens) (UniProt Q6DT37); assay: Binding affinity to wild-type human partial length DMPK2 (S46 to S408 residues) expressed in bacterial expression system assessed as residual binding level at 1 uM by Kinomescan method relative to control
[8] = biological target: Aurora kinase C (Homo sapiens) (UniProt Q9UQB9); assay: Binding affinity to wild-type human full length AURKC (M1 to S275 residues) expressed in bacterial expression system assessed as residual binding level at 1 uM by Kinomescan method relative to control
Procedure, shortened: (§3)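 Single-concentration (1 μM) competition-binding screen run by KINOMEscan against a panel of 468 purified kinases and mutants. The read-out is the relative binding activity of the test compound to each kinase.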

[9] = biological target: SNF-related serine/threonine-protein kinase (Homo sapiens) (UniProt Q9NRH2); assay: Binding affinity to wild-type human partial length SNRK (M1 to E339 residues) expressed in mammalian expression system assessed as residual binding level at 1 uM by Kinomescan method relative to control
[10] = biological target: Cyclin-dependent kinase 11A (Homo sapiens) (UniProt Q9UQ88); assay: Binding affinity to wild-type human partial length CDC2L2 (D391 to K730 residues) expressed in bacterial expression system assessed as residual binding level at 1 uM by Kinomescan method relative to control
[11] = biological target: Receptor-interacting serine/threonine-protein kinase 1 (Homo sapiens) (UniProt Q13546); assay: Binding affinity to wild-type human partial length RIPK1 (M1 to K305 residues) expressed in bacterial expression system assessed as residual binding level at 1 uM by Kinomescan method relative to control
Procedure, shortened: (§4)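 KINOMEscan competition binding against a panel of 468 purified kinases/mutants, compound tested at 1 μM; readout is relative binding activity versus control.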

[12] = biological target: Mitogen-activated protein kinase kinase kinase kinase 3 (Homo sapiens) (UniProt Q8IVH8); assay: Binding affinity to wild-type human partial length MAP4K3 (M1 to D301 residues) expressed in bacterial expression system assessed as residual binding level at 1 uM by Kinomescan method relative to control
[13] = biological target: Vascular endothelial growth factor receptor 2 (Homo sapiens) (UniProt P35968); assay: Binding affinity to wild-type human partial length VEGFR2 (R787 to P1253 residues) expressed in mammalian expression system assessed as residual binding level at 1 uM by Kinomescan method relative to control; procedure, shortened: as §4
[14] = biological target: Epithelial discoidin domain-containing receptor 1 (Homo sapiens, UniProt Q08345); assay: Binding affinity to wild-type human partial length DDR1 (R565 to V876 residues) expressed in bacterial expression system assessed as residual binding level at 1 uM by Kinomescan method relative to control; procedure, shortened: as §1
[15] = biological target: Activin receptor type-2A (Homo sapiens) (UniProt P27037); assay: Binding affinity to wild-type human ACVR2A (V171 to T499 residues) expressed in bacterial expression system assessed as residual binding level at 1 uM by Kinomescan method relative to control; procedure, shortened: as §3
[16] = Cmax in Sprague-Dawley rat at 1 mg/kg, iv; format: ADME, organism-based; set-up: dose 1 mg/kg, route intravenous; conditions: in vivo
Procedure, shortened: (§5)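 Male Sprague-Dawley rats, 6–8 weeks old and fasted overnight, dosed IV at 1 mg/kg or PO at 10 mg/kg. Formulation was 5% DMSO/40% PEG400/55% saline (1 mg/mL). Jugular blood collected on heparin from 1 min to 8 h (IV) or 5 min to 24 h (PO). Plasma separated by centrifugation at 2–8 °C and stored at −80 °C.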

[17] = biological target: Serine/threonine-protein kinase MRCK beta (Homo sapiens) (UniProt Q9Y5S2); assay: Binding affinity to wild-type human partial length MRCKB (L56 to S417 residues) expressed in bacterial expression system assessed as residual binding level at 1 uM by Kinomescan method relative to control
[18] = biological target: TGF-beta receptor type-2 (Homo sapiens) (UniProt P37173); assay: Binding affinity to wild-type human partial length TGFBR2 (I218 to K567 residues) expressed in bacterial expression system assessed as residual binding level at 1 uM by Kinomescan method relative to control
[19] = biological target: Platelet-derived growth factor receptor alpha (Homo sapiens, UniProt P16234); assay: Inhibition of PDGFRalpha (unknown origin) using poly(4:1 Glu,Tyr) peptide as substrate preincubated for 1 hr followed by addition of ATP and measured after 30 mins by ADP-Glo bioluminescence assay
[20] = test system: Phosphatidylinositol 4,5-bisphosphate 3-kinase catalytic subunit alpha isoform (Homo sapiens), P42336 [E545K]; assay: Binding affinity to human partial length PIK3CA E545K mutant (R108 to N1068 residues) expressed in mammalian expression system assessed as residual binding level at 1 uM by Kinomescan method relative to control; procedure, shortened: as §2
[21] = biological target: Serine/threonine-protein kinase MARK1 (Homo sapiens) (UniProt Q9P0L2); assay: Binding affinity to wild-type human partial length MARK1 (Q30 to T341 residues) expressed in bacterial expression system assessed as residual binding level at 1 uM by Kinomescan method relative to control
[22] = Tmax in Sprague-Dawley rat at 1 mg/kg, iv; format: ADME, organism-based; conditions: in vivo; procedure, shortened: as §5

Chain of Activin receptor type-2A (Homo sapiens) (P27037 whole entry, the tested form may be a part): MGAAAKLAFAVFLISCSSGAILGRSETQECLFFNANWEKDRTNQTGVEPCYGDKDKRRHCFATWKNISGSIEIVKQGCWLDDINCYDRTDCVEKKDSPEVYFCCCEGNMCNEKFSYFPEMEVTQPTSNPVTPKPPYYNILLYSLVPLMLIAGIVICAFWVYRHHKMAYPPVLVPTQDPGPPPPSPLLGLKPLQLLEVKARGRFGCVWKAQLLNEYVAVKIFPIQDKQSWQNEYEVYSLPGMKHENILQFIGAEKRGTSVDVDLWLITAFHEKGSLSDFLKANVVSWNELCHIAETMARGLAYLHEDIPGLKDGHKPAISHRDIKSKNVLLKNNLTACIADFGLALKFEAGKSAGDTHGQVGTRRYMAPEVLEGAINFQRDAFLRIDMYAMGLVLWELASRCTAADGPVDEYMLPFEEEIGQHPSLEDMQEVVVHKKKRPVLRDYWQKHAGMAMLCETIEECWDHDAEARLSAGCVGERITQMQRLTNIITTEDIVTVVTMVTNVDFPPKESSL
Chain of Serine/threonine-protein kinase Nek10 (Homo sapiens) (Q6ZWH5 whole entry, the tested form may be a part): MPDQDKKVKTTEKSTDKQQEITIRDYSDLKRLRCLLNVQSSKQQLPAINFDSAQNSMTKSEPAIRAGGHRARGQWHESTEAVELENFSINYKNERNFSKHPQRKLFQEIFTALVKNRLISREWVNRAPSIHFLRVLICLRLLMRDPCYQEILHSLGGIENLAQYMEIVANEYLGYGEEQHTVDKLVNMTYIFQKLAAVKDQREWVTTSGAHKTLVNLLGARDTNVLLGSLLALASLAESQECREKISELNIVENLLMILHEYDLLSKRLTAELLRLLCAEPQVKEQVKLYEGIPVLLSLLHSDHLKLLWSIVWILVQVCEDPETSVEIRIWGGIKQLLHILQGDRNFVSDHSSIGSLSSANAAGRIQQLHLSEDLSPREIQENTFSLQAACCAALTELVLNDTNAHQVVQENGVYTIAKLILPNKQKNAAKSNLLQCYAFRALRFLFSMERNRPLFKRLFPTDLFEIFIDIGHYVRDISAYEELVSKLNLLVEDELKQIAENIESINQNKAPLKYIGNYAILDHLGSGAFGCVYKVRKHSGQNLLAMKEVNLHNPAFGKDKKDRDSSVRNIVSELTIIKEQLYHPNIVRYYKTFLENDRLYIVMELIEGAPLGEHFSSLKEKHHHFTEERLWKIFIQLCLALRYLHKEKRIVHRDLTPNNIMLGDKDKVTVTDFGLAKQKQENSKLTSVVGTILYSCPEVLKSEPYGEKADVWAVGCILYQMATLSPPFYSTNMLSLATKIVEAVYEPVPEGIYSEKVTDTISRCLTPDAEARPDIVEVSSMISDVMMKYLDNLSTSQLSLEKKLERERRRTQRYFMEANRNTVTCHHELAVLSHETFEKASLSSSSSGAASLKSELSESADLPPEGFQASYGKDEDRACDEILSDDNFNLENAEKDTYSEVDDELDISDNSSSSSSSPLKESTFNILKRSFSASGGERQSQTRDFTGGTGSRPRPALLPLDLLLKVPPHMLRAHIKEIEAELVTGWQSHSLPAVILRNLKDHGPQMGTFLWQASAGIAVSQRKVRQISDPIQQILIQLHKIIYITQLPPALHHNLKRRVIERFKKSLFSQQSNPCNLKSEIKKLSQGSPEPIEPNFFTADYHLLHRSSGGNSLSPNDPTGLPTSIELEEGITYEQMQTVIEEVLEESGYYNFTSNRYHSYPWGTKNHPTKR
Chain of Mitogen-activated protein kinase kinase kinase kinase 3 (Homo sapiens) (Q8IVH8 whole entry, the tested form may be a part): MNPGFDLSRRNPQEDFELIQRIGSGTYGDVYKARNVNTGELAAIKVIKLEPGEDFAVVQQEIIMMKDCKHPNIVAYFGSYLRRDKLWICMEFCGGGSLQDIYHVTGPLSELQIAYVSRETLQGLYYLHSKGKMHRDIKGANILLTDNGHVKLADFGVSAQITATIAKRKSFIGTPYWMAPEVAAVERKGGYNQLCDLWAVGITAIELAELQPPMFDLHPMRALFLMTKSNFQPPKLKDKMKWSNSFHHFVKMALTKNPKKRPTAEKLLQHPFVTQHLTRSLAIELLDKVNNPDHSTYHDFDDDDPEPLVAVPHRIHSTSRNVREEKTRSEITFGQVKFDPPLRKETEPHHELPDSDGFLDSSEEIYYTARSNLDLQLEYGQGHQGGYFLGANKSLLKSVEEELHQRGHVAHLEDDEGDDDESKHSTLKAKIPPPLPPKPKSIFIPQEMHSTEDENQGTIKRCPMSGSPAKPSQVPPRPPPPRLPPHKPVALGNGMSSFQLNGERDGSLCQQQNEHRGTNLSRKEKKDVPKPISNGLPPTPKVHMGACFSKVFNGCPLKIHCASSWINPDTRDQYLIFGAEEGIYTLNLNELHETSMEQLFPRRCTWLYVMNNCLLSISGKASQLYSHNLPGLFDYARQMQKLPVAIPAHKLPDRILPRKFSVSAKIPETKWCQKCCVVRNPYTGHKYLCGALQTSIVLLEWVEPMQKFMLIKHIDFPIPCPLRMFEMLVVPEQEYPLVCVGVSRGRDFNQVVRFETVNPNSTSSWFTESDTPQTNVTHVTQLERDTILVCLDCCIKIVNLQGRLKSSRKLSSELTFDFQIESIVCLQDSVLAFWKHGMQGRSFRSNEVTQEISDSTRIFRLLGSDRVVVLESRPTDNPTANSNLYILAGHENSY
Chain of Phosphatidylinositol 4,5-bisphosphate 3-kinase catalytic subunit alpha isoform (Homo sapiens), P42336 [E545K] (P42336 whole entry E545K, the tested form may be a part, canonical isoform): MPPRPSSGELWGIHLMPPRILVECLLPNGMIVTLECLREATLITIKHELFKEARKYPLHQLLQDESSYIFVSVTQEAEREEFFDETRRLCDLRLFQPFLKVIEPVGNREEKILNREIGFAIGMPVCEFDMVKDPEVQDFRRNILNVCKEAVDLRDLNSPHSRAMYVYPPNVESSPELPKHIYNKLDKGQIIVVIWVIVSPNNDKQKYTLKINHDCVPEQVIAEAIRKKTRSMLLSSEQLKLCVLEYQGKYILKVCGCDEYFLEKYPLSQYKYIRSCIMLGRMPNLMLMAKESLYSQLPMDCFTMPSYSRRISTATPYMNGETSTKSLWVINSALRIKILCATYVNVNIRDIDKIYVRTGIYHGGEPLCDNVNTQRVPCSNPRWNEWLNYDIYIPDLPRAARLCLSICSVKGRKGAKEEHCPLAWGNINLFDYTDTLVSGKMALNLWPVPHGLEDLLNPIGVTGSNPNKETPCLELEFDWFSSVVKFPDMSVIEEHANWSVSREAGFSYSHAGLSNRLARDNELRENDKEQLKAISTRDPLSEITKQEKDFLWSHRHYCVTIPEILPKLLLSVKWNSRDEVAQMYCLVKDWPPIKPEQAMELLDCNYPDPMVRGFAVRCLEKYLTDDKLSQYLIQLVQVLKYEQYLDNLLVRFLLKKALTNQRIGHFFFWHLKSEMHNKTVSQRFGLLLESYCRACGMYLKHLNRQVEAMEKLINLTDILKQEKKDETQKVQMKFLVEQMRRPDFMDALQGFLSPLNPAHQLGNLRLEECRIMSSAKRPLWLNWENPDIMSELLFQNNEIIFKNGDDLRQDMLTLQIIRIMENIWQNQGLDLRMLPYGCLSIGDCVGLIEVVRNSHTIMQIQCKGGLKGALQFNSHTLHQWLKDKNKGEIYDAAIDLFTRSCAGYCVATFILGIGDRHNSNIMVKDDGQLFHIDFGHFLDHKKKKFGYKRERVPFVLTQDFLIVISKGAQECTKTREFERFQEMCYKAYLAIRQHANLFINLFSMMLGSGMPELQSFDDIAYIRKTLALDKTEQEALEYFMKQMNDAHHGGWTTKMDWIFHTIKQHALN
Chain of Cyclin-dependent kinase 11A (Homo sapiens) (Q9UQ88 whole entry, the tested form may be a part): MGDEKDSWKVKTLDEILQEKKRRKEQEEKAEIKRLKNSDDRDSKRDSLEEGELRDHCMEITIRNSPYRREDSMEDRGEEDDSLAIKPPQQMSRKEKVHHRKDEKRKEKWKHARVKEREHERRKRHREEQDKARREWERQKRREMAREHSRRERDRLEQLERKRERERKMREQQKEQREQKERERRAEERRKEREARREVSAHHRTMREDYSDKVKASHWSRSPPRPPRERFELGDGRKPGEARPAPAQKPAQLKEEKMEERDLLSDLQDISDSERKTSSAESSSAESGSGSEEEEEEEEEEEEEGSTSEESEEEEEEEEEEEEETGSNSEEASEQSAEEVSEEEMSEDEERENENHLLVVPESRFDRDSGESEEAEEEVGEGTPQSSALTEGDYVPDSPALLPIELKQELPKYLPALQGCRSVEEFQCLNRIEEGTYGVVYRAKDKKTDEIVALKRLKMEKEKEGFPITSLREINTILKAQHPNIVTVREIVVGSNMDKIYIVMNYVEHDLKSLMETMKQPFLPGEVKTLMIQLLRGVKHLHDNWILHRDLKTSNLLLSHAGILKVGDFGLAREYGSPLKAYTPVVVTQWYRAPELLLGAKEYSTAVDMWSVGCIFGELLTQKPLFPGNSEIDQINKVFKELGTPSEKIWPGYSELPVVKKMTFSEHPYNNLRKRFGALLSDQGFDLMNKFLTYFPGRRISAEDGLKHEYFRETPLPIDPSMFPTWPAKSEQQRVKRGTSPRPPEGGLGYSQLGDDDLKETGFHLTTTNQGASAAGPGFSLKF
Chain of Aurora kinase C (Homo sapiens) (Q9UQB9 whole entry, the tested form may be a part): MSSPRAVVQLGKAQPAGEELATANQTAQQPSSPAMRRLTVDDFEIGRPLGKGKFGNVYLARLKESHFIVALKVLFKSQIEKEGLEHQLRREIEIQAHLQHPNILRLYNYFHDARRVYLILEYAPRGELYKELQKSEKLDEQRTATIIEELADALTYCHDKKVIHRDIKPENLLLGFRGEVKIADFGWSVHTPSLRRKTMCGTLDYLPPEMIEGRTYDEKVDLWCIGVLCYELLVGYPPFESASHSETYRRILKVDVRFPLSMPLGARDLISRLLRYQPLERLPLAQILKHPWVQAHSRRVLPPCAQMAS

Compound `Cc1ccc(NC(=O)c2ccc(CN(CCN(C)C)C(=O)c3cccnc3)cc2)cc1Nc1nccc(-c2cccnc2)n1` has an Activity [1] of 74%, an Activity [2] of 100% and an Activity [3] of 100%. It also gave an Activity [4] of 100%, an Activity [5] of 99% and an Activity [6] of 80%. The Activity [7] was 100%, the Activity [8] was 97% and the Activity [9] was 100%. It also gave an Activity [10] of 96%, an Activity [11] of 89% and an Activity [12] of 93%. It also gave an Activity [13] of 92%, an Activity [14] of 3.9% and an Activity [15] of 96%. For the same compound, the Cmax [16] was 4590 ng/mL, the Activity [17] was 99% and the Activity [18] was 100%. For the same compound, the IC50 [19] was 132 nM, the Activity [20] was 87% and the Activity [21] was 97%. It also gave a Tmax [22] of 1.02 min.
